Data published in PMC6089219 (ACS chemical biology, 2018).

How the values were obtained:
[1] = target: T1, human ALDH1A2 (Homo sapiens, UniProt O94788); test: Differential scanning fluorimetry; assay type: binding; conditions: for DSF ΔTm (°C); (−) NAD: 200 μM compound, 4 μM ALDH1A2, absence of NAD, single experiment in quadruplicate
T1 sequence (O94788 27-518): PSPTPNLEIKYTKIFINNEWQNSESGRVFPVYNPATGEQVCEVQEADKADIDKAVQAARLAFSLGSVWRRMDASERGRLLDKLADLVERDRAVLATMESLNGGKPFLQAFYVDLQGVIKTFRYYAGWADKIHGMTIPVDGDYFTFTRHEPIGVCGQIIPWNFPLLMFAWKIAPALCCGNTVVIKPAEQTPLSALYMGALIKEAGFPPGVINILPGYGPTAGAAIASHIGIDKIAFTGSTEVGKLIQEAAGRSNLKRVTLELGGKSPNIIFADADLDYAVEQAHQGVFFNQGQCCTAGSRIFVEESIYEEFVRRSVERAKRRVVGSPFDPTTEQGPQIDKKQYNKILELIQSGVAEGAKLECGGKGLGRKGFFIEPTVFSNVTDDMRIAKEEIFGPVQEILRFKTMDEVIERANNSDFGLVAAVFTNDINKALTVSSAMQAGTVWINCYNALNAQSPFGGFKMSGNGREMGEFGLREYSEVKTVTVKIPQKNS
Method in brief: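 Truncated human ALDH1A2 (residues 27–518) expressed in E. coli BL21Star (DE3), His-tag removed by PreScission protease, purified as a tetramer. Fluorescence read at 620 nm (ROX channel) during thermal melt, in quadruplicate. ΔTm taken against unliganded enzyme with 2% DMSO.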

[2] = target: the molecule itself; test: crystal structure

O=C(NCCCCCCCCNC(=O)C(Cl)Cl)C(Cl)Cl [WIN18,446, reference compound]
DSF ΔTm (°C); (−) NAD [1]: 7.6 ± 0.17 °C

NC(=O)c1ccc[n+]([C@@H]2O[C@H](COP(=O)([O-])OP(=O)(O)OC[C@H]3O[C@@H](n4cnc5c(N)ncnc54)[C@H](O)[C@@H]3O)[C@@H](O)[C@H]2O)c1 [NAD]
DSF ΔTm (°C); (+) NAD ([1]; 1 mM NAD+ alone, no inhibitor): 2.6 ± 0.04 °C

CS(=O)(=O)c1ccc(-c2nn(-c3ccc(C#N)cc3)cc2C(=O)Nc2cccc(F)c2)cc1 [CM121]
DSF ΔTm (°C); (−) NAD [1]: 5.4 ± 0.15 °C

B1: human ALDH1A2 (residues 27-518) (enzyme, UniProt O94788 27-518, looked up)
chain: T1 sequence (O94788 27-518)
stoichiometry N [2]: 4
